CAL PDZ FP-1 – untagged CAL PDZ binding inhibitors, primary screen, biochemical, fluorescence polarization, HTS. AID 602252, 2012. purified CAL PDZ, TMR-peptide fluorescence polarization, 1 h. Golgi-associated PDZ and coiled-coil motif-containing protein (Homo sapiens), Q9HD26. inhibition, % at 24.9 µM. actives 0.92% (n = 300,000);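 active = mean inhibition of at least 30% with at least half of replicates also reaching 30%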
SR-BI uptake up – activators of SR-BI mediated DiI-HDL uptake, primary screen, ldlA[mSR-BI] CHO cells, DiI fluorescence. 3 h; 100 = double the neutral-control signal. activation, % at 12.5 µM. actives 0.096% (n = 320,000);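 active = mean replicate activation of at least 60% and every replicate at or above 60%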
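Material: SR-BI-overexpressing, LDLR-lacking CHO cells | Dosing: Single compound concentration, delivered by pin transfer | Probe or stimulus: Labelled HDL, 10 µg/mL | Signal: Bottom-read cell fluorescence after medium removal, ex 550/em 595 nm | Schedule: 3 h, 37 °C | Evaluation: HDL uptake via cellular fluorescence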
CAL PDZ FP-2 – CAL PDZ peptide-binding inhibitors, primary screen, biochemical, fluorescence polarization, Cer-tagged CAL PDZ, HTS; inhibition, % at 20 µM; AID 504414, 2011; Golgi-associated PDZ and coiled-coil motif-containing protein (Homo sapiens), Q9HD26; purified CAL PDZ, TMR-peptide fluorescence polarization, 1 h; actives 0.02% (n = 330,000);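 active = highest replicate inhibition of at least 40%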
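Control set: unlabelled peptide and DMSO controls / Material: purified CerCALP PDZ construct / Timing: 1 h incubation at room temperature before polarization reading / Doses: 20 µM, one dose / Detection: fluorescence polarization (mP)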
SR-BI HDL uptake – inhibitors of SR-BI mediated HDL lipid uptake, primary screen, ldlA[mSR-BI] cells, fluorescence, single point; Scavenger receptor class B member 1 (Mus musculus), Q61009; ldlA[mSR-BI] CHO cells, DiI-HDL uptake fluorescence, 3 h; inhibition, % at 12.5 µM; actives 0.96% (n = 320,000); AID 488896, 2010;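 active = mean replicate inhibition of at least 70% and a set share of replicates each scoring 70 or more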
Target sequence (Q61009 whole entry, looked up): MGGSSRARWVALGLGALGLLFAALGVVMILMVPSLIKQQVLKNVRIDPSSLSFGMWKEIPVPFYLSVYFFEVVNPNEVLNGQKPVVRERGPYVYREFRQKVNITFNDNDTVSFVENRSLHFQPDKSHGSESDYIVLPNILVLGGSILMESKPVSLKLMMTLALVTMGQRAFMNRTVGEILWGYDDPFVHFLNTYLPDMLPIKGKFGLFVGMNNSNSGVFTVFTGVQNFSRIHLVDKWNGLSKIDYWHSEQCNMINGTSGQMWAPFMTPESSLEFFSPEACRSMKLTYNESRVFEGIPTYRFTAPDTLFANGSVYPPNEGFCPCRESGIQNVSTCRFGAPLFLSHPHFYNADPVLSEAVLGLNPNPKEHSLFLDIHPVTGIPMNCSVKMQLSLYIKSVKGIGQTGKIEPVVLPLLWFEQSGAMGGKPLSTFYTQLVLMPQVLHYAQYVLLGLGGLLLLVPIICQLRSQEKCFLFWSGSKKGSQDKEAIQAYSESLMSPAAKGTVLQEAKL
ATG4B inhibitor – ATG4B protease inhibitors, primary screen, biochemical, fluorescence, uHTS; ATG4B cleavage of LC3-PLA2, NBD-HPC fluorescence, 1 h; actives 0.51% (n = 340,000); inhibition, % at 8.33 µM; Cysteine protease ATG4B (Homo sapiens), Q9Y4P1; in the data active = inhibition above about 40%
PLA2 counter – PLA2 enzyme inhibition, counter-screen for ATG4B inhibitor project, biochemical, single concentration, uHTS hits | shares compounds with ATG4B inhibitor | purified PLA2, NBD-C6-HPC fluorescence, 45 min | inhibition, % at 8.33 µM | actives 66% (n = 1,600) | AID 588402, 2011; in the data active = inhibition above about 50%
Target sequence (P04054 whole entry, looked up): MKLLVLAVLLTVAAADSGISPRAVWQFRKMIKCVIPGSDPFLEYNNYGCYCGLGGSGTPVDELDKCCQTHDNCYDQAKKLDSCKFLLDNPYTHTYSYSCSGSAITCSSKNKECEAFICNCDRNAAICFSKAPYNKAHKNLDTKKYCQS
Hits are given with their value. The list is not random: actives were taken first. Their share in the collection is about 2.3%.

How did CN(C(=O)Cn1c(=O)oc2cc(S(=O)(=O)N3CCCC3)ccc21)C1CCCCC1 do in these assays?
CAL PDZ FP-1: inactive; SR-BI uptake up: inactive; CAL PDZ FP-2: inactive; SR-BI HDL uptake: inactive; ATG4B inhibitor: inactive

Results for S=c1[nH]nc(-c2ccccn2)n1/N=C/c1c(Cl)cccc1Cl ?
CAL PDZ FP-1: inactive; SR-BI uptake up: inactive; CAL PDZ FP-2: inactive; SR-BI HDL uptake: inactive; ATG4B inhibitor: inactive

Results for CC(C)(C)OC(=O)NCCCCCc1cn([C@@H](CO)C(=O)NCCCCCCCCCCC(=O)N2CCN(C(=O)OC(C)(C)C)CC2)nn1 ?
CAL PDZ FP-1: inactive; SR-BI uptake up: inactive; CAL PDZ FP-2: inactive; SR-BI HDL uptake: inactive; ATG4B inhibitor: inactive

How did CCC[C@H]1NC(=O)[C@H](C)N(C)C(=O)C(C)(C)C(=O)C(C)NC(=O)[C@H](Cc2ccc(OC)cc2)N(C)C(=O)[C@H](C(C)C)N(C)C(=O)CNC(=O)[C@H](CC(C)C)N(C)C(=O)CNC(=O)[C@H]([C@@H](C)CC)OC(=O)[C@H]1C (some centres not stated) do in these assays?
ATG4B inhibitor: inactive

Results for CCOCC(O)CNc1ccccc1 (configuration not stated) ?
CAL PDZ FP-1: inactive; SR-BI uptake up: inactive; CAL PDZ FP-2: inactive; SR-BI HDL uptake: inactive; ATG4B inhibitor: inactive

What do the screens show for `O=[N+]([O-])c1ccc(O)c(/C=N/Nc2nn[nH]n2)c1`?
CAL PDZ FP-1: inactive; SR-BI uptake up: inactive; CAL PDZ FP-2: inactive; SR-BI HDL uptake: inactive; ATG4B inhibitor: inactive

How did O=C(N/N=C/c1coc2ccccc2c1=O)c1cccc([N+](=O)[O-])c1 do in these assays?
CAL PDZ FP-1: inactive; SR-BI uptake up: inactive; CAL PDZ FP-2: inactive; SR-BI HDL uptake: inactive; ATG4B inhibitor: 45.9; PLA2 counter: inactive

What do the screens show for `Cn1cc(CCC(=O)N2CCCC(CCC(=O)NCc3ccc(F)c(F)c3)C2)cn1` (configuration not stated)?
CAL PDZ FP-1: inactive; SR-BI uptake up: inactive; CAL PDZ FP-2: inactive; SR-BI HDL uptake: inactive; ATG4B inhibitor: 42; PLA2 counter: inactive

What do the screens show for `O=C(CSc1nnc(-c2ccc(Br)o2)n1Cc1ccccc1)c1ccccc1F`?
CAL PDZ FP-1: inactive; SR-BI uptake up: inactive; CAL PDZ FP-2: inactive; SR-BI HDL uptake: inactive; ATG4B inhibitor: 56.9; PLA2 counter: 57.4

How did CCOC(=O)CSc1nc2ccccc2c(=O)n1CC1CCCC1 do in these assays?
CAL PDZ FP-1: inactive; SR-BI uptake up: inactive; CAL PDZ FP-2: inactive; SR-BI HDL uptake: inactive; ATG4B inhibitor: 71; PLA2 counter: 71

What do the screens show for `Fc1ccc(CNC(=S)NCc2cccc(Cl)c2)cc1`?
CAL PDZ FP-1: inactive; SR-BI uptake up: inactive; CAL PDZ FP-2: inactive; SR-BI HDL uptake: inactive; ATG4B inhibitor: 79.4; PLA2 counter: 85.6

Results for CSc1ncccc1C(=O)OCC(=O)Nc1ccc(N2CCOCC2)cc1 ?
CAL PDZ FP-1: inactive; SR-BI uptake up: inactive; CAL PDZ FP-2: inactive; SR-BI HDL uptake: inactive; ATG4B inhibitor: inactive

How did CCn1cc(C(=O)OCC(=O)c2cc(C)n(-c3ccccc3F)c2C)c(=O)c2ccc(C)nc21 do in these assays?
SR-BI uptake up: inactive; CAL PDZ FP-2: inactive; SR-BI HDL uptake: inactive; ATG4B inhibitor: 71; PLA2 counter: 75

What do the screens show for `Cc1ccc(-n2nc(C)c(=O)c(-c3ccccc3)c2NC(=O)c2cccs2)cc1`?
CAL PDZ FP-1: inactive; SR-BI uptake up: inactive; CAL PDZ FP-2: inactive; SR-BI HDL uptake: inactive; ATG4B inhibitor: inactive

What do the screens show for `COc1ccc(COc2cc(-c3cccc(OC)c3)nc3ccc(N)cc23)cc1`?
CAL PDZ FP-1: inactive; SR-BI uptake up: inactive; CAL PDZ FP-2: inactive; SR-BI HDL uptake: inactive; ATG4B inhibitor: inactive

Results for Cc1ccccc1Cn1cc(NC(=O)CSc2nc3c(c(C(F)(F)F)n2)CCc2ccccc2-3)cn1 ?
CAL PDZ FP-1: inactive; SR-BI uptake up: inactive; SR-BI HDL uptake: inactive; ATG4B inhibitor: 77.7; PLA2 counter: 73.2

Results for C1=C(CCNc2ncnc3c2[nH]c2ccccc23)CCCC1 ?
CAL PDZ FP-1: inactive; SR-BI uptake up: inactive; CAL PDZ FP-2: inactive; SR-BI HDL uptake: inactive; ATG4B inhibitor: 49; PLA2 counter: 64

What do the screens show for `C[C@H](NC(=O)c1ccco1)C(=O)Nc1cc(S(=O)(=O)N2CCCC2)ccc1OCC(F)(F)F`?
CAL PDZ FP-1: inactive; SR-BI uptake up: inactive; CAL PDZ FP-2: inactive; SR-BI HDL uptake: inactive; ATG4B inhibitor: inactive

How did Cc1cc(NCc2ccc(F)cc2)nc2cc(Cl)ccc12 do in these assays?
SR-BI uptake up: inactive; CAL PDZ FP-2: inactive; SR-BI HDL uptake: inactive; ATG4B inhibitor: 51.0; PLA2 counter: 74.5

Results for COC(=O)c1ccccc1NC(=O)Cn1cnc2c(cnn2-c2ccccc2)c1=O ?
SR-BI uptake up: inactive; CAL PDZ FP-2: inactive; SR-BI HDL uptake: inactive; ATG4B inhibitor: inactive

What do the screens show for `CC(C)c1ccc(/C=C/C(=O)N2CCc3ccccc3C2)cc1`?
CAL PDZ FP-1: inactive; SR-BI uptake up: inactive; CAL PDZ FP-2: inactive; SR-BI HDL uptake: inactive; ATG4B inhibitor: 58.6; PLA2 counter: 62.9

What do the screens show for `Cc1ccc(-c2nc(-c3cccnc3)sc2CC(=O)Nc2ccc3nc(C)sc3c2)cc1`?
CAL PDZ FP-1: inactive; SR-BI uptake up: inactive; CAL PDZ FP-2: inactive; SR-BI HDL uptake: inactive; ATG4B inhibitor: 44.7; PLA2 counter: inactive

How did Cc1ccc(C(=O)NNC(=S)NC(=O)c2ccccc2)cc1 do in these assays?
CAL PDZ FP-1: inactive; SR-BI uptake up: inactive; CAL PDZ FP-2: inactive; SR-BI HDL uptake: inactive; ATG4B inhibitor: inactive

Results for COc1ccc2cc3cc(C(=O)N4CC(C)CC(C)C4)oc3nc2c1 (configuration not stated) ?
CAL PDZ FP-1: inactive; SR-BI uptake up: inactive; CAL PDZ FP-2: inactive; SR-BI HDL uptake: inactive; ATG4B inhibitor: 49; PLA2 counter: 54

Results for CCCn1c(SCC(=O)N(C2CCCCC2)C2CCS(=O)(=O)C2)n[nH]c1=O (configuration not stated) ?
CAL PDZ FP-1: inactive; SR-BI uptake up: inactive; CAL PDZ FP-2: inactive; SR-BI HDL uptake: inactive; ATG4B inhibitor: inactive

How did Cc1c(Cl)cccc1NC(=S)NC1CCN(Cc2ccccc2)CC1 do in these assays?
CAL PDZ FP-1: inactive; SR-BI uptake up: inactive; CAL PDZ FP-2: inactive; SR-BI HDL uptake: inactive; ATG4B inhibitor: 47.9; PLA2 counter: 58.5

Results for CCCc1cc2c(cc1N(C)S(=O)(=O)c1ccccc1)OCO2 ?
CAL PDZ FP-1: inactive; SR-BI uptake up: inactive; CAL PDZ FP-2: inactive; SR-BI HDL uptake: inactive; ATG4B inhibitor: inactive
